# Laboratory results: PubChem BioAssay AID488804 (Broad Institute, 2010)
# Calls of active or inactive are those of the source.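 The calls were made as follows: active = luminescence cut by over half relative to the proteasome inhibitor control, with potency below ten times the top valid dose; inactive = no activity, or signal change in the wrong direction.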
# Biological target: 26S proteasome chymotrypsin-like activity (human)
# Test: inhibitors of cellular proteasome chymotrypsin-like activity, dose response, counter-screen, cell-based, U2OS, luminescence, dry powder, set 2 (AID 488804)
# Conditions: U2OS cells, Proteasome-Glo chymotrypsin luminescence
# Procedure, shortened: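 material = human U2OS osteosarcoma cells, proteasome chymotrypsin-like activity | amount = 2,500 U2OS cells per well | dosing = Eight-point threefold dilution series, 16.5 mM top stock | incubation = 24 h cell culture, 4 h compound exposure, 2 h reagent | technique = Proteasome-Glo chymotrypsin luminescence | control set = MG132 positive control | replicates = duplicates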
row,SMILES,AC50
1,CCCCNC(=O)c1cc(-c2ccccc2)on1,38 µM
2,O=C(Nc1cn2ccccc2n1)c1cc(-c2ccccc2)on1,6.99 µM
3,O=C(Nc1ncc(-c2ccccc2)o1)c1cc(-c2ccccc2)on1,38 µM

# Further lines, results first:
row,AC50,SMILES
1,2.63 µM,Cc1cccc(NC(=O)c2cc(-c3ccccc3)on2)n1
2,23.5 µM,O=C(Nc1ncc2ccccc2n1)c1cc(-c2ccccc2)on1

# Same assay, conditions: U2OS cells, Proteasome-Glo chymotrypsin luminescence; at 38 µM (top of the series)
row,SMILES,"activity change, negative = inhibition"
1,O=C(NCCCO)c1cc(-c2ccccc2)on1,inactive
2,c1ccc(-c2nnc(-c3ccccn3)nc2N2CCC(N3CCOCC3)CC2)cc1,inactive
3,O=C(NCCN1CCCCC1)c1cc(-c2ccccc2)on1,inactive
4,O=C(NCCN1CCOCC1)c1cc(-c2ccccc2)on1,inactive
5,CN(C)c1nc(-c2ccccn2)nnc1-c1ccccc1,inactive
6,Cc1ccc(CNc2nc(-c3ccccn3)nnc2-c2ccccc2)cc1,inactive
7,O=C(c1cc(-c2ccccc2)on1)N1CCC(N2CCCC2)CC1,inactive
8,O=C(NCCCCO)c1cc(-c2ccccc2)on1,inactive
9,Cn1c(NC(=O)c2cc(-c3ccccc3)on2)nc2ccccc21,inactive
10,Cc1ccc(Nc2nc(-c3ccccn3)nnc2-c2ccccc2)cn1,inactive
11,Cc1ccccc1CNc1nc(-c2ccccn2)nnc1-c1ccccc1,inactive
12,CN1CCN(C(=O)c2cc(-c3ccccc3)on2)CC1,inactive
13,Cc1cccc(CNC(=O)c2cc(-c3ccccc3)on2)c1,inactive
14,c1ccc(CNc2nc(-c3ccccn3)nnc2-c2ccccc2)cc1,inactive
15,O=C(Nc1nc(-c2ccccc2)cs1)c1cc(-c2ccccc2)on1,inactive
16,c1ccc(-c2nnc(Nc3nc(-c4ccccn4)nnc3-c3ccccc3)s2)cc1,inactive
17,O=C(Nc1cnc2ccccc2c1)c1cc(-c2ccccc2)on1,inactive

row,SMILES,"activity change, negative = inhibition"
1,OCC1CCN(c2nc(-c3ccccn3)nnc2-c2ccccc2)CC1,inactive
2,c1ccc(-c2nnc(-c3ccccn3)nc2NCC2CC2)cc1,inactive
3,O=C(NCCCN1CCOCC1)c1cc(-c2ccccc2)on1,inactive
4,c1ccc(-c2nnc(-c3ccccn3)nc2NCCN2CCOCC2)cc1,inactive
5,c1ccc(-c2cnc(Nc3nc(-c4ccccn4)nnc3-c3ccccc3)s2)cc1,inactive
6,Cc1ccc(NC(=O)c2cc(-c3ccccc3)on2)cn1,inactive
7,c1ccc(-c2nnc(-c3ccccn3)nc2Nc2cnc3ccccc3n2)cc1,inactive
8,Cc1cccc(Nc2nc(-c3ccccn3)nnc2-c2ccccc2)n1,inactive
9,Cc1ccc(CNC(=O)c2cc(-c3ccccc3)on2)cc1,inactive
10,CN(C)CCNC(=O)c1cc(-c2ccccc2)on1,inactive
11,O=C(c1cc(-c2ccccc2)on1)N1CCc2cccnc21,inactive
12,O=C(Nc1nc2ccccc2s1)c1cc(-c2ccccc2)on1,inactive
13,CC(C)(C)CCNc1nc(-c2ccccn2)nnc1-c1ccccc1,inactive
14,OCCCNc1nc(-c2ccccn2)nnc1-c1ccccc1,inactive
15,O=C(NC1Cc2ccccc2C1)c1cc(-c2ccccc2)on1,inactive
16,O=C(Nc1nnc(-c2ccccc2)s1)c1cc(-c2ccccc2)on1,inactive
17,c1ccc(-c2csc(Nc3nc(-c4ccccn4)nnc3-c3ccccc3)n2)cc1,inactive

# Other lines, results leading:
row,"activity change, negative = inhibition",SMILES
1,inactive,O=C(NCc1ccccc1)c1cc(-c2ccccc2)on1
2,inactive,O=C(NCC1CCCCC1)c1cc(-c2ccccc2)on1
3,inactive,c1ccc(-c2nnc(-c3ccccn3)nc2NCCCN2CCOCC2)cc1
4,inactive,c1ccc(-c2nnc(-c3ccccn3)nc2Nc2nc3ccccc3s2)cc1
5,inactive,O=C(NCCCn1ccnc1)c1cc(-c2ccccc2)on1
6,inactive,O=C(c1cc(-c2ccccc2)on1)N1CCC(CO)CC1
7,inactive,O=C(c1cc(-c2ccccc2)on1)N1CCN(c2ccncc2)CC1
8,inactive,O=C(NC1CCc2ccccc2C1)c1cc(-c2ccccc2)on1 (centres undefined)
9,inactive,Cc1ccccc1CNC(=O)c1cc(-c2ccccc2)on1
10,inactive,c1ccc(-c2nnc(-c3ccccn3)nc2NCC2CCCCC2)cc1
11,inactive,Cn1c(-c2ccccc2)cnc1Nc1nc(-c2ccccn2)nnc1-c1ccccc1
12,inactive,c1ccc(-c2nnc(-c3ccccn3)nc2N2CCN(c3ccncc3)CC2)cc1
13,inactive,O=C(Nc1ccc2ccccc2n1)c1cc(-c2ccccc2)on1
14,inactive,C=CCNc1nc(-c2ccccn2)nnc1-c1ccccc1
15,inactive,O=C(c1cc(-c2ccccc2)on1)N1CCC(N2CCOCC2)CC1
16,inactive,Cn1c(-c2ccccc2)cnc1NC(=O)c1cc(-c2ccccc2)on1
17,inactive,CC(C)(C)CCNC(=O)c1cc(-c2ccccc2)on1
18,inactive,CN1CCN(c2nc(-c3ccccn3)nnc2-c2ccccc2)CC1
19,inactive,O=C(NCC1CC1)c1cc(-c2ccccc2)on1
20,inactive,Cc1cccc(CNc2nc(-c3ccccn3)nnc2-c2ccccc2)c1
